Publication PMC9527016 (Toxicology letters, 2020)
One block for each molecule: values may come before it.

Legend:
[1] = test system: cysteine peptide Ac-RFAACAA-COOH; assay: Cysteine peptide depletion, RapidFire-MS/MS DPRA; type: biochemical; details: for Detection as sensitizer in the cysteine peptide depletion assay: threshold defined by OECD test guideline 442C
[2] = test system: lysine peptide Ac-RFAAKAA-COOH; assay: Lysine peptide depletion, HPLC-TOF-MS; type: biochemical
Outline: (§1)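 Peptide mixtures are separated on a C18 column (2.1×150 mm, 1.7 μm) at 60 °C and 0.4 mL/min. Mobile phases are water and acetonitrile with 0.1% formic acid, run over a 22 min gradient. Detection is by positive-mode ESI-TOF MS over m/z 150–1700. Seven concentrations of test compound are tested. Integrated lysine or alanine peptide area is normalised to the DMSO control.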

[3] = test system: cysteine peptide Ac-RFAACAA-COOH; assay: Confirmation of chemical-cysteine peptide adduct by HPLC-TOF-MS; type: biochemical; details: HPLC-TOF-MS after 24 h incubation; Figure 6
Outline: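 Cysteine peptide (Ac-RFAACAA-COOH) is mixed with alanine peptide and incubated with test compound for 24 h. The mixture is run by C18 LC (60 °C, 0.4 mL/min, 22 min water/acetonitrile 0.1% formic acid gradient) with positive-mode ESI-TOF MS over m/z 150–1700. Total ion chromatograms are recorded, and mass spectra of selected peaks are inspected for adduct or peptide dimer masses.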

[4] = test system: alanine peptide Ac-RFAAAAA-COOH; assay: Alanine peptide; type: biochemical
Outline: (§2)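 Lysine peptide (Ac-RFAAKAA-COOH) and alanine internal-standard peptide are mixed, each at 0.5 mM final, in acetate ammonia buffer pH 10.2. Test compound in DMSO […] is added in a 384-well plate and incubated 24 h at room temperature. The range is 12 μM–50 mM or 25 μM–100 mM. Samples are diluted to 0.05 μM, then analysed by C4 SPE with triple-quadrupole MRM. Peptide area is normalised to DMSO wells.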

[5] = test system: alanine peptide Ac-RFAAAAA-COOH; assay: Alanine peptide signal, HPLC-TOF-MS; type: biochemical
Outline: as §1

[6] = test system: lysine peptide Ac-RFAAKAA-COOH; assay: Lysine peptide depletion, RapidFire-MS/MS DPRA; type: biochemical
Outline: as §2

lysine peptide = details: cited from earlier work
[7] = Precipitation in lysine peptide buffer; type: physicochemical; details: 100 mM added into the lysine peptide buffer

Compound: C=C(C)C(=O)OCC(C)O (stereo not shown) [2-Propenoic acid, 2-methyl-, monoester with 1,2-propanedio]
Detection as sensitizer in the cysteine peptide depletion assay [1]: not detected

Compound: O=C/C=C/c1ccccc1 [Cinnamic aldehyde]
Lysine peptide signal, HPLC-TOF-MS ([2]; at 100 mM, Figure 5B): slight decrease | Adduct formation with cysteine peptide [3]: formed adduct peak with cysteine peptide | Decrease in alanine peptide signal (depletion), RapidFire-MS/MS ([4]; high concentrations (above 1 mM), area normalized to DMSO, Figure 5A): > 60% | Alanine peptide signal, HPLC-TOF-MS ([5]; 7-point concentration range, Figure 5A): no changes were observed

Compound: CCCCCCCCCCCCOC(=O)c1cc(O)c(O)c(O)c1 [Dodecyl gallate]
Detection as sensitizer in the cysteine peptide depletion assay [1]: not detected

Compound: C=CC(=O)OCC [Ethyl acrylate]
Detection as sensitizer in the cysteine peptide depletion assay [1]: not detected | Depletion of the lysine peptide at the highest tested concentrations [6]: more than 50%

Compound: C=C(C)C(=O)OCCOC(=O)C(=C)C [Ethylene glycol dimethacrylate]
Adduct formation with cysteine peptide [3]: formed adduct peak with cysteine peptide

Compound: O=CCCCC=O [Glutaraldehyde]
Lysine peptide signal vs concentration, HPLC-TOF-MS ([2]; Figure 5E): decreased in a concentration-dependent manner | Depletion of the lysine peptide at the highest tested concentrations [6]: more than 50% | Lysine peptide signal vs concentration, RapidFire-MS/MS ([6]; lysine peptide area only, Figure 5E): decreased in a concentration-dependent manner | Alanine peptide signal vs concentration, RapidFire-MS/MS ([4]; Figure 5D): decreased in a concentration-dependent manner | Alanine peptide signal vs concentration, HPLC-TOF-MS ([5]; Figure 5D): decreased in a concentration-dependent manner

Compound: Oc1ccc(O)cc1 [Hydroquinone]
Depletion of the lysine peptide at the highest tested concentrations [6]: more than 50% | Depletion of the lysine peptide (lysine peptide; at 0.5 mM, ref Gerberick et al., 2004): 83.3%

Compound: C=CC(=O)OCCO [Hydroxyethyl acrylate]
Depletion of the lysine peptide at the highest tested concentrations [6]: more than 50%

Compound: O=C(NCNC(=O)NC1C(=O)NC(=O)N1CO)NC1C(=O)NC(=O)N1CO (stereo not shown) [Imidazolidinyl urea]
Detection as sensitizer in the cysteine peptide depletion assay [1]: not detected

Precipitation on addition to lysine peptide buffer [7]: immediate precipitation
Compound: CCCCCCCCCCCCCCCC(=O)Cl [Palmitoyl chloride]
Detection as sensitizer in the cysteine peptide depletion assay [1]: not detected | Lysine peptide depletion (literature) (lysine peptide; ref No, O.T., 2015): almost completely depleted lysine peptide

Compound: O=CCc1ccccc1 [Phenylacetaldehyde]
Detection as sensitizer in the cysteine peptide depletion assay [1]: not detected

Compound: CCCOC(=O)c1cc(O)c(O)c(O)c1 [Propyl gallate]
Depletion of the lysine peptide at the highest tested concentrations [6]: more than 50%

Compound: CCCCCC [n-Hexane]
Efficacy (% peptide depletion), cysteine peptide ([1]; pH 7.5): Inactive | IC50 (M), depletion of cysteine peptide ([1]; pH 7.5): Inactive
